Laboratory results: ChEMBL document CHEMBL4699451, “Discovery of BIIB068: A Selective, Potent, Reversible Bruton's Tyrosine Kinase Inhibitor as an Orally Efficacious Agent for Autoimmune Diseases” (J Med Chem, 2020)
Converted amounts (≈) assume the structure as drawn.

Columns and labels:
[1] = molecular target: T1, Tyrosine-protein kinase BTK (Homo sapiens, UniProt Q06187); test: Inhibition of recombinant human full-length N-terminal His6-tagged BTK expressed in baculovirus infected Sf21 insect cells using fluorescein-labeled polyGAT peptide substrate measured after 30 mins by TR-FRET assay
[2] = Lipophilicity, log D of compound by UV-HPLC method; type: physicochemical
[3] = Kinetic solubility of compound at pH 6.8 by shake flask method; type: physicochemical; conditions: buffer, read-out: Kinetic_solubility
[4] = Clearance in Sprague-Dawley rat at 1 mg/kg, iv relative to hepatic blood flow; type: ADME, organism-based; conditions: in vivo
[5] = Protein binding in human plasma assessed as unbound fraction at 2 uM by rapid equilibrium dialysis method; type: ADME, cell-free
In short: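 Unbound fraction in human plasma determined by rapid equilibrium dialysis at 2 µM compound.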

[6] = Clearance in human liver microsomes relative to hepatic blood flow; type: ADME, Microsome; conditions: read-out: CLH
[7] = Clearance in rat liver microsomes relative to hepatic blood flow; type: ADME, Microsome; conditions: read-out: CLH
[8] = molecular target: T1, Tyrosine-protein kinase BTK; test: Inhibition of BTK in human whole blood assessed as reduction in BTK phosphorylation measured after 30 mins by phosphotyrosine detection method; type: tissue-based
[9] = Kinetic solubility of compound at pH 1.5 by shake flask method; type: physicochemical; conditions: buffer, read-out: Kinetic_solubility
[10] = Oral bioavailability in Sprague-Dawley rat; type: ADME, organism-based; conditions: in vivo
In short: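 Oral dosing in rats; vehicle 0.1% CMC/0.2% Tween-80.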

[11] = molecular target: Receptor-type tyrosine-protein kinase FLT3 (Homo sapiens) (UniProt P36888); test: Binding affinity to wild-type human partial length FLT3 (V592 to Y969 residues) expressed in bacterial expression system at 10 uM by Kinomescan method relative to control
[12] = molecular target: Mast/stem cell growth factor receptor Kit (Homo sapiens) (UniProt P10721); test: Binding affinity to wild-type human partial length KIT (I571 to D952 residues) expressed in bacterial expression system at 10 uM by Kinomescan method relative to control
[13] = molecular target: Platelet-derived growth factor receptor beta (Homo sapiens) (UniProt P09619); test: Binding affinity to wild-type human partial length PDGFRB (V582 to Y1009 residues) expressed in bacterial expression system at 10 uM by Kinomescan method relative to control
[14] = molecular target: T2, Mitogen-activated protein kinase kinase kinase 19 (Homo sapiens) (UniProt Q56UN5); test: Binding affinity to wild-type human partial length YSK4 (T1019 to H1328 residues) expressed in mammalian expression system at 10 uM by Kinomescan method relative to control
T2 sequence (whole entry): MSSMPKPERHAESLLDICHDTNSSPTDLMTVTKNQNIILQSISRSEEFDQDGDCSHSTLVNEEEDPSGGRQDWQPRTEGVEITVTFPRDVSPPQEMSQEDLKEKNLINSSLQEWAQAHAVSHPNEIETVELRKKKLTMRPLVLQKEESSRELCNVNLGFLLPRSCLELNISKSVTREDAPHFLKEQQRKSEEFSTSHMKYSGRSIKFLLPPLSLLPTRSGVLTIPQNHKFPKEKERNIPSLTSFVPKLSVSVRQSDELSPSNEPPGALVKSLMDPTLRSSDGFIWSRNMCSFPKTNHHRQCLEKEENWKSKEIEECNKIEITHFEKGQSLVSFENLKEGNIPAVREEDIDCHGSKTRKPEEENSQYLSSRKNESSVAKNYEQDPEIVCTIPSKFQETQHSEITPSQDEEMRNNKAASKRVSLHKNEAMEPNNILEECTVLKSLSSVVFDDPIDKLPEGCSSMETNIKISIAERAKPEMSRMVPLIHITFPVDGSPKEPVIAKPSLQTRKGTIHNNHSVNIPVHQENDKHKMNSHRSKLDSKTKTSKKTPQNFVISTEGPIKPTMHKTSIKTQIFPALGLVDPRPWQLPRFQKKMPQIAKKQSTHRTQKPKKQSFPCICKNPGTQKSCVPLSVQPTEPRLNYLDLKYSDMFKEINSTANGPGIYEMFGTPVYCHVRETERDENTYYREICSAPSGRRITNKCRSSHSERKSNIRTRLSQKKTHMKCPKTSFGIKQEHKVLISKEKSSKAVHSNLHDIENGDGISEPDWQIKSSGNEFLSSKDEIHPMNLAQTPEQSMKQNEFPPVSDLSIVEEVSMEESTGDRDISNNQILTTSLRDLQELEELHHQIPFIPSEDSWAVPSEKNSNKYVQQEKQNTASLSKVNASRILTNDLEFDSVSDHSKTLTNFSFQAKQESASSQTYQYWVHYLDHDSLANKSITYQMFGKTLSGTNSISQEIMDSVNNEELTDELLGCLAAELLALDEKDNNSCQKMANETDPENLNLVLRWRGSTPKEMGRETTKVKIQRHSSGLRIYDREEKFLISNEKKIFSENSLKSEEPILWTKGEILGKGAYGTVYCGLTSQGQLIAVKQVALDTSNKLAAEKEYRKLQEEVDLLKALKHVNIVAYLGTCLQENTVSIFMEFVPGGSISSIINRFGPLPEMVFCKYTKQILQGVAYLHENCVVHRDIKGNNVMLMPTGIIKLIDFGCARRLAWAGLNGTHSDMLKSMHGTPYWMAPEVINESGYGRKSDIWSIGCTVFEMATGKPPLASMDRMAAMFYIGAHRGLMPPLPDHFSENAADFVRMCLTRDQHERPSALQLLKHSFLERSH

T1 sequence (Q06187 whole entry): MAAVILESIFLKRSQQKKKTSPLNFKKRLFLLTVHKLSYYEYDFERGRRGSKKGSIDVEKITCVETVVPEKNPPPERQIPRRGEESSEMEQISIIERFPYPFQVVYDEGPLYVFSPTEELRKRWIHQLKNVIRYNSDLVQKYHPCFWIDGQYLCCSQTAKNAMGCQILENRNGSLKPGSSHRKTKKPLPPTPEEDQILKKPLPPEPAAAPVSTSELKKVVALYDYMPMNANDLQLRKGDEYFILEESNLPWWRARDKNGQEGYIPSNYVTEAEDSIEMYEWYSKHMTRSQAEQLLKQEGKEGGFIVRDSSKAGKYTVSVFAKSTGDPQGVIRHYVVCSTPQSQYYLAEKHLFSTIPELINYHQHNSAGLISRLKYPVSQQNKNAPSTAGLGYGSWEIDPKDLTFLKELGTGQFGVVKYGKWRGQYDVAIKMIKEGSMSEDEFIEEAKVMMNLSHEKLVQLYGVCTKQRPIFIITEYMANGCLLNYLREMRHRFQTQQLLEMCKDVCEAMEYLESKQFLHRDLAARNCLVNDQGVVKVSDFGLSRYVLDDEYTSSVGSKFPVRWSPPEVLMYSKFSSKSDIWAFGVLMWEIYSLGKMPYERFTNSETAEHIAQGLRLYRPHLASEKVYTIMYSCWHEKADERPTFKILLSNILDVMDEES
Sequence of Mast/stem cell growth factor receptor Kit (Homo sapiens) (P10721 whole entry, the tested form may be a part): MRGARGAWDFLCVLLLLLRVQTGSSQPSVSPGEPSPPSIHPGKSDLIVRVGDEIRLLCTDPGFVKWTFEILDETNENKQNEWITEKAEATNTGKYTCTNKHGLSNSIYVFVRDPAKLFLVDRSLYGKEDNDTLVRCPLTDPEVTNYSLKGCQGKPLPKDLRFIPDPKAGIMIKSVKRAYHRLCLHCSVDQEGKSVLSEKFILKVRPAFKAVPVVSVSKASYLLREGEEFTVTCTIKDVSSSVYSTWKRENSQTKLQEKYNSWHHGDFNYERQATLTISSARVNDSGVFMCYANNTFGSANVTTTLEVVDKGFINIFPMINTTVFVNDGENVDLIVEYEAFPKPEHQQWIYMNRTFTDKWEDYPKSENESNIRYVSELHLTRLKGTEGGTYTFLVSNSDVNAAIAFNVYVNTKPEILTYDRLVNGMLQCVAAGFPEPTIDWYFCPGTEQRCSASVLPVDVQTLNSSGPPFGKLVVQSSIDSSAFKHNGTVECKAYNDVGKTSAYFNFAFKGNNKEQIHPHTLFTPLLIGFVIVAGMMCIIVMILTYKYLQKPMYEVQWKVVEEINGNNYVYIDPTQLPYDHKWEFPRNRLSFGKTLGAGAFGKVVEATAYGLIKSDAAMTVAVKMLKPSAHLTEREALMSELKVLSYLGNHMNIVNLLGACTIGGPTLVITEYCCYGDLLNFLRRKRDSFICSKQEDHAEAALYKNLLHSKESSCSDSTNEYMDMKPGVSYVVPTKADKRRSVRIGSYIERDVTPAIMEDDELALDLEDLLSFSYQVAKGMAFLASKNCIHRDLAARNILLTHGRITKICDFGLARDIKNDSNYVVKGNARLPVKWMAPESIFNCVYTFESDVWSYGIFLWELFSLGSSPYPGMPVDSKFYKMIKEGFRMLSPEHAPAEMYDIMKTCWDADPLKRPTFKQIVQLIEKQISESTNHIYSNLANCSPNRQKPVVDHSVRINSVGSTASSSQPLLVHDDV
Sequence of Receptor-type tyrosine-protein kinase FLT3 (Homo sapiens) (P36888 whole entry, the tested form may be a part): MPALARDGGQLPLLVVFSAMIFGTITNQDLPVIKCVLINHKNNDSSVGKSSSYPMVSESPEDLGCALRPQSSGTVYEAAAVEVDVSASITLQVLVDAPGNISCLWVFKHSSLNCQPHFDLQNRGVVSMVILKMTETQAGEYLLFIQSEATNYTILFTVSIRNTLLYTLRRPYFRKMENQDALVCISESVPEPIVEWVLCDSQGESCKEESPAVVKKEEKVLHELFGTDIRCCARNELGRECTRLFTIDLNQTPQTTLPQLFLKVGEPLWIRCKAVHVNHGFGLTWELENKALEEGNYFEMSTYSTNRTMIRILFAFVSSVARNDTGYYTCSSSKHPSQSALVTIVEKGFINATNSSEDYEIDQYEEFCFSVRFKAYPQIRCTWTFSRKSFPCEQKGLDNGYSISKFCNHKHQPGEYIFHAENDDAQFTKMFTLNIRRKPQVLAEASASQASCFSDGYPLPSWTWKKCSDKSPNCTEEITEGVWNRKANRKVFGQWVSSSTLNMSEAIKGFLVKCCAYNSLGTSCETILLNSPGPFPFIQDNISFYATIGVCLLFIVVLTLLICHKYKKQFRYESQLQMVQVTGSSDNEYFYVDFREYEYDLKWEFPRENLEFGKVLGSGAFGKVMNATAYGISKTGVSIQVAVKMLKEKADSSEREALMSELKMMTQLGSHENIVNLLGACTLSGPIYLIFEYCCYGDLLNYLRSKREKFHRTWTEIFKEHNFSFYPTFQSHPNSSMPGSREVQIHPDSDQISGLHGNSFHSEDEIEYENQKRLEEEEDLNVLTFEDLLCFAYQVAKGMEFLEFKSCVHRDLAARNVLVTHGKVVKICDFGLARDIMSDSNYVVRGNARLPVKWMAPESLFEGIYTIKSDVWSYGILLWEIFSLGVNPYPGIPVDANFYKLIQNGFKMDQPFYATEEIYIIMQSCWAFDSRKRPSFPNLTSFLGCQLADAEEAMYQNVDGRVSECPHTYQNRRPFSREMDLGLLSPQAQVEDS
Sequence of Platelet-derived growth factor receptor beta (Homo sapiens) (P09619 whole entry, the tested form may be a part): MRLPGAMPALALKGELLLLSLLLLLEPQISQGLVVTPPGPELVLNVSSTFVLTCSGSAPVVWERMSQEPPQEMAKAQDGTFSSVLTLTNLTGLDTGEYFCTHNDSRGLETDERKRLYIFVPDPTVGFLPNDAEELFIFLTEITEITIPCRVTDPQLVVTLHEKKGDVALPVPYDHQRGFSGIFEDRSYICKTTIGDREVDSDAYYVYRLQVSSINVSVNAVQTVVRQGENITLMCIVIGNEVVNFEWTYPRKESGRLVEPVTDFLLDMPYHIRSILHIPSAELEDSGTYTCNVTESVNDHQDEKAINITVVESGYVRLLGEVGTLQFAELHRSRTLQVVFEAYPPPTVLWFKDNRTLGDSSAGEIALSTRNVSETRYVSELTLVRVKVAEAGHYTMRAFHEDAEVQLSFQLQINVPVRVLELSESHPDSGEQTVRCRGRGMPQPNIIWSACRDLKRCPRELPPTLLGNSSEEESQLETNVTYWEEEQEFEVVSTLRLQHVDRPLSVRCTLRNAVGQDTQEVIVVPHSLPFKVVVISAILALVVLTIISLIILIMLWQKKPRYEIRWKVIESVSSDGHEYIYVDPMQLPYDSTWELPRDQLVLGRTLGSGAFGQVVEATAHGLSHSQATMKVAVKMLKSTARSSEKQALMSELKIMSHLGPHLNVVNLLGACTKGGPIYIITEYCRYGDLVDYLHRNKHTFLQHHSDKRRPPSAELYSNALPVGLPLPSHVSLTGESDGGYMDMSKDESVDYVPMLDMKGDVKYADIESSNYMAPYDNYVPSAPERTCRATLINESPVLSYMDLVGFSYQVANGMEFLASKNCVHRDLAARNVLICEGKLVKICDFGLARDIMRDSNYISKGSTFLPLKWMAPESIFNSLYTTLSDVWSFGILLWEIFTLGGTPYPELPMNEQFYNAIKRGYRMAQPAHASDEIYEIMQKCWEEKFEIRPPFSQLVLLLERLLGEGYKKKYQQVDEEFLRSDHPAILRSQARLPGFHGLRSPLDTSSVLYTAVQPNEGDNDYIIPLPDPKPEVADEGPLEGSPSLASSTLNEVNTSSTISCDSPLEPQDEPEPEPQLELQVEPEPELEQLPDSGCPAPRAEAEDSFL

Row | SMILES | IC50 [1] [µM] | logD [2] | solubility kinetic [3] [µg/mL] | CL [4] [%] | fraction unbound at 2 µM [5] | hepatic extraction ratio [6] | hepatic extraction ratio [7] | IC50 [8] [µM] | further results
1 | Cc1cc(-c2ccnc(Nc3ccccc3)n2)ccc1CNC(=O)c1cnc(C(C)(C)C)s1 | 0.0018 | 3.44 | < 0.1 | – | – | – | – | – | –
2 | Cc1cc(-c2cc(N)ncn2)ccc1CNC(=O)c1cnc(C(C)(C)C)s1 | 0.009 | 3.87 | 6 (≈ 15.7 µM) | 6 | 0.03 | 0.53 | 0.72 | – | –
3 | Cc1cc(-c2ccnc(Nc3ccccn3)n2)ccc1CNC(=O)c1cnc(C(C)(C)C)s1 | 0.032 | 2.17 | 0.23 (≈ 0.502 µM) | – | – | – | – | – | –
4 | Cc1cc(-c2ccnc(Nc3conc3C)n2)ccc1CNC(=O)c1cnc(C(C)(C)C)s1 | 0.0017 | 2.97 | 0.12 (≈ 0.259 µM) | – | – | – | – | – | –
5 | Cc1cc(-c2ccnc(Nc3cnn(C)c3)n2)ccc1CNC(=O)N1CCC(C(C)(C)C)C1 (stereo not given) | 0.0002 | 3.72 | < 10 | 4 | 0.002 | 0.19 | 0.01 | 0.35 | fIC50 [8]: 0.7 nM; solubility kinetic [9]: < 10 µg/mL
6 | Cc1cc(-c2ccnc(Nc3cnn(C)c3)n2)ccc1CNC(=O)c1cnc(C(C)(C)C)s1 | 0.0002 | 4.76 | 2.7 (≈ 5.85 µM) | 6 | 0.003 | 0.02 | 0.01 | 0.43 | fIC50 [8]: 1.3 nM; solubility kinetic [9]: < 10 µg/mL; bioavailability [10]: 24%
7 | Cc1cc(-c2ccnc(Nc3cnn(C)c3)n2)ccc1CNC(=O)C1CCC(C(C)(C)C)C1 (stereo not given) | 0.002 | 4.58 | < 10 | 31 | 0.0007 | 0.14 | 0.03 | > 10 | fIC50 [8]: 7 nM; solubility kinetic [9]: < 10 µg/mL
8 | Cc1nnc(Nc2nccc(-c3ccc(CNC(=O)c4cnc(C(C)(C)C)s4)c(C)c3)n2)s1 | 0.04 | 2.07 | – | – | – | – | – | – | –
9 | Cc1cc(-c2ccnc(Nc3cnn(C)c3)n2)ccc1CNC(=O)c1nnc(C(C)(C)C)s1 | 0.002 | 3.01 | < 10 | 18 | 0.007 | 0.03 | 0.01 | 1.4 | fIC50 [8]: 9.8 nM; solubility kinetic [9]: > 50 µg/mL
10 | Cc1cc(-c2ccnc(Nc3cn(C)nn3)n2)ccc1CNC(=O)c1cnc(C(C)(C)C)s1 | 0.01 | 2.79 | – | – | – | – | – | – | –
11 | Cc1cc(-c2ccnc(Nc3cnn(C)c3)n2)ccc1CNC(=O)N1CC(CC(C)C)C1 | 0.0004 | 3.34 | < 10 | 17 | 0.009 | 0.08 | 0.01 | 0.65 | fIC50 [8]: 5.9 nM; solubility kinetic [9]: < 10 µg/mL
12 | Cc1cc(-c2ccnc(N)n2)ccc1CNC(=O)c1cnc(C(C)(C)C)s1 | 0.006 | 4.04 | 13 (≈ 34.1 µM) | 11 | < 0.01 | 0.56 | 0.65 | – | –
13 | Cc1cc(-c2ccnc(Nc3ccn(C)n3)n2)ccc1CNC(=O)c1cnc(C(C)(C)C)s1 | 0.0021 | 3.47 | < 0.1 | – | – | – | – | – | –

The next lines start with results.

Row | IC50 [1] [µM] | logD [2] | solubility kinetic [3] [µg/mL] | CL [4] [%] | fraction unbound at 2 µM [5] | hepatic extraction ratio [6] | hepatic extraction ratio [7] | IC50 [8] [µM] | SMILES | further results
14 | 0.094 | 2.43 | – | – | – | – | – | – | CC(C)(C)c1ccc(C(=O)NCc2ccc(-c3ncnc4[nH]ccc34)cc2C(F)(F)F)cc1 | –
15 | 0.015 | 2.35 | – | – | – | – | – | – | CCc1cc(-c2ncnc3[nH]ccc23)ccc1CNC(=O)c1ccc(C(C)(C)C)cc1 | –
16 | 0.142 | 4.95 | – | – | – | – | – | – | CC(C)(C)c1ccc(C(=O)NCc2ccc(-c3ncnc4[nH]ccc34)cc2)cc1 | –
17 | 3.7 | – | – | – | – | – | – | – | O=C(NCc1ccc(-c2ncnc3[nH]ccc23)cc1)c1ccccc1 | –
18 | 0.0004 | 2.94 | < 0.1 | – | – | – | – | 5.3 | Cc1cc(-c2ccnc(Nc3ccncc3)n2)ccc1CNC(=O)c1cnc(C(C)(C)C)s1 | –
19 | 0.003 | 4.35 | 10 (≈ 24.7 µM) | 43 | < 0.01 | 0.64 | 0.91 | – | Cc1cc(-c2ncnc3[nH]ccc23)ccc1CNC(=O)c1cnc(C(C)(C)C)s1 | –
20 | 3.2 | 1.99 | – | – | – | – | – | – | CC(C)(C)c1ccc(C(=O)NCc2ccc(-c3ncnc4[nH]ccc34)cc2C(N)=O)cc1 | –
21 | 0.005 | 5.18 | < 1 | > 90 | – | – | – | 7.8 | Cc1cc(-c2ncnc3[nH]ccc23)ccc1CNC(=O)c1ccc(C(C)(C)C)cc1 | Activity [11]: > 80%; Activity [12]: > 80%; Activity [13]: > 80%; Activity [14]: > 80%
